Measured values reported in PMC7080202 (Medicinal Chemistry Research, 2013).
Entries after “also recorded” stand apart in the source; their conditions may differ. Read-outs that look alike come from different tables or passages of the source.

Tests used:
[1] = system: Vesicular stomatitis virus; experiment: microbe, parasite or virus in culture; assay type: cell-based; settings: Vesicular stomatitis virus, HEL, read-out: EC50 Vesicular stomatitis virus
[2] = system: Herpes simplex virus-2 (G); experiment: microbe, parasite or virus in culture; assay type: cell-based, herpes simplex virus type 2; settings: Human alphaherpesvirus 2, HEL, read-out: EC50 Herpes simplex virus-2 (G)
[3] = system: Herpes simplex virus-1 (KOS); experiment: microbe, parasite or virus in culture; assay type: cell-based, herpes simplex virus type 1; settings: Human alphaherpesvirus 1, HEL, read-out: EC50 Herpes simplex virus-1 (KOS)
Vaccinia virus = experiment: microbe, parasite or virus in culture; assay type: cell-based; settings: Orthopoxvirus vaccinia, HEL, read-out: EC50 Vaccinia virus
[4] = system: Human embryonic lung cell cultures; experiment: Cytotoxicity; assay type: cell-based
Method in brief: (§1)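 Cell cultures incubated with varying concentrations of test compound, then examined by microscopy. MCC is the lowest concentration that causes a microscopically detectable alteration of normal cell morphology. HEL, Vero and HeLa lines were monitored regularly for mycoplasma and found free of it.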

[5] = system: Herpes simplex virus-1TK-KOS ACV^r; experiment: microbe, parasite or virus in culture; assay type: cell-based, herpes simplex virus type 1; settings: Human alphaherpesvirus 1, HEL, read-out: EC50 Herpes simplex virus-1TK-KOS ACV^r
[6] = system: Cytomegalovirus Davis strain; experiment: microbe, parasite or virus in culture; assay type: cell-based; settings: Human betaherpesvirus 5, HEL, read-out: EC50 Cytomegalovirus Davis strain
Feline herpes virus = experiment: Antiviral CPE assay, feline herpes virus in CRFK cells; assay type: cell-based; settings: CRFK, read-out: EC50 Feline herpes virus
Vero cell cultures = experiment: Cytotoxicity; assay type: cell-based
Method in brief: as §1

HeLa cell cultures = experiment: Cytotoxicity; assay type: cell-based
Method in brief: as §1

Influenza B = experiment: Anti-influenza virus activity, influenza B in MDCK cells; assay type: cell-based, influenza B virus B/Hong Kong/5/72; settings: Influenza B virus, MDCK
[7] = system: Crandell-Rees feline kidney cells; experiment: Cytotoxicity; assay type: cell-based
Coxsackie virus B4 [8] = experiment: microbe, parasite or virus in culture; assay type: cell-based; settings: Enterovirus B, B4, HeLa, read-out: Antiviral activity EC50 Coxsackie virus B4
Coxsackie virus B4 [9] = experiment: microbe, parasite or virus in culture; assay type: cell-based; settings: Enterovirus B, B4, Vero, read-out: Antiviral activity EC50 Coxsackie virus B4
[10] = system: mouse-skin papillomas induced by DMBA and TPA; experiment: Two-stage mouse-skin carcinogenesis test; assay type: in vivo
Method in brief: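 Specific pathogen-free female ICR mice, 6 weeks old, about 30 g, 15 per group, kept at 24 ± 2 °C. Shaved backs were initiated with DMBA (100 μg, 390 nmol) in 0.1 ml acetone. One week later, TPA (1 μg, 1.7 nmol) in acetone was applied twice weekly. Test compound (85 nmol) in 0.1 ml acetone was applied topically 1 h before each TPA. Papillomas were scored weekly for 20 weeks as % mice bearing papillomas and mean papillomas per mouse.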

Sindbis virus = experiment: microbe, parasite or virus in culture; assay type: cell-based; settings: Sindbis virus, Vero, read-out: Antiviral activity EC50 Sindbis virus
Para-influenza-3 virus = experiment: organism not typed; assay type: cell-based, parainfluenza-3 virus; settings: Vero, read-out: Antiviral activity EC50 Para-influenza-3 virus
Reovirus-1 = experiment: organism not typed; assay type: cell-based; settings: Vero, read-out: Antiviral activity EC50 Reovirus-1
in vitro = settings: dog
MDCK cells = settings: microscopically detectable alteration of normal cell morphology
Punta Toro virus = experiment: microbe, parasite or virus in culture; assay type: cell-based; settings: Punta Toro virus, Vero, read-out: Antiviral activity EC50 Punta Toro virus
Influenza A H1N1 subtype = experiment: Anti-influenza virus activity, influenza A H1N1 in MDCK cells; assay type: cell-based, influenza A virus A/Puerto Rico/8/34 (H1N1); settings: H1N1, H3N2 and influenza B; below the non-toxic concentration of 100 µM
[11] = read-out: Antiviral EC50 Influenza B MTS
[12] = read-out: Antiviral EC50 Influenza B Visual CPE score

## Nc1ccn(C[C@@H](CO)OCP(=O)(O)O)c(=O)n1 [Cidofovir, reference compound]
[1]
  EC50: > 250 µM
[2]
  EC50: 1 µM
[3]
  EC50: 2 µM
Vaccinia virus
  EC50: 22 µM
[4]
  Minimum cytotoxic concentration: >300 µM
[5]
  EC50: 0.9 µM
[6]
  EC50: 0.78 ± 0.49 µM

## O=c1[nH]c(=O)n([C@H]2C[C@H](O)[C@@H](CO)O2)cc1/C=C/Br [Brivudin, reference compound]
[1]
  EC50: > 250 µM
[2]
  EC50: 112 µM
[3]
  EC50: 0.04 µM
Vaccinia virus
  EC50: 4 µM
[4]
  Minimum cytotoxic concentration: >300 µM
[5]
  EC50: 50 µM

## O=C(N/N=C1\C(=O)Nc2ccc(Cl)cc21)N/N=C1\C(=O)Nc2ccc(Cl)cc21 [6b, 1,3-Bis({[(3Z)-5-chloro-2-oxo-2,3-dihydro-1H-indol-3-ylidene]amino})urea]
Feline herpes virus
  EC50: 19.7 µM
Vero cell cultures
  Minimum cytotoxic concentration: 100 µM
[1]
  EC50: > 100 µM
[2]
  EC50: > 100 µM
[3]
  EC50: > 100 µM
HeLa cell cultures
  Minimum cytotoxic concentration: >100 µM
Influenza B; [11]
  EC50: > 100 µM
Influenza B; [12]
  EC50: > 100 µM
[7]
  Minimum cytotoxic concentration: >100 µM
Coxsackie virus B4 [8]
  EC50: > 100 µM
Vaccinia virus
  EC50: > 100 µM
Coxsackie virus B4 [9]
  EC50: > 20 µM
[4]
  Minimum cytotoxic concentration: 100 µM
[10]; 85 nmol topical
  chemoprevention / anti-tumor promoting activity (in words): moderate protection
[10]; 85 nmol topical, 10 weeks of promotion
  papillomas/mouse: 1.2 papillomas/mouse
[10]; 85 nmol topical, 15 weeks of promotion
  papillomas/mouse: 3.9 papillomas/mouse
[10]; 85 nmol topical, after week 17
  percentage of papillomas (mice with papillomas): 100%
[10]; 85 nmol topical, week 20
  papillomas/mouse: 6.1 papillomas/mouse
Sindbis virus
  EC50: > 20 µM
Para-influenza-3 virus
  EC50: > 20 µM
[5]
  EC50: > 100 µM
[6]
  EC50: > 20 µM
Reovirus-1
  EC50: > 20 µM
In vitro
  CC50: > 100 µM
MDCK cells
  Cytotoxicity Minimum cytotoxic concentration: >100
Punta Toro virus
  EC50: > 20 µM

## CCC(CC)O[C@@H]1C=C(C(=O)O)C[C@H](N)[C@H]1NC(C)=O [Oseltamivir carboxylate, reference compound]
Influenza B; [11]
  EC50: 2.5 ± 0.7 µM
Influenza B; [12]
  EC50: 6.7 ± 5.3 µM
In vitro
  CC50: > 100 µM
MDCK cells
  Cytotoxicity Minimum cytotoxic concentration: >100

## Nc1ncnc2c1ncn2C[C@H](O)CO [(S)-DHPA, reference compound]
Vero cell cultures
  Minimum cytotoxic concentration: >250 µM
HeLa cell cultures
  Minimum cytotoxic concentration: >250 µM
Coxsackie virus B4 [8]
  EC50: > 250 µM
Coxsackie virus B4 [9]
  EC50: > 250 µM
Sindbis virus
  EC50: > 250 µM
Para-influenza-3 virus
  EC50: > 250 µM
Reovirus-1
  EC50: > 250 µM
Punta Toro virus
  EC50: > 250 µM

## CC(N)C12CC3CC(CC(C3)C1)C2 (centres unmarked) [Rimantadine, reference compound]
Influenza B; [11]
  EC50: > 200 µM
Influenza B; [12]
  EC50: > 200 µM
In vitro
  CC50: > 200 µM
MDCK cells
  Cytotoxicity Minimum cytotoxic concentration: >200

## NC12CC3CC(CC(C3)C1)C2 [Amantadine, reference compound]
Influenza B; [11]
  EC50: > 200 µM
Influenza B; [12]
  EC50: > 200 µM
In vitro
  CC50: > 200 µM
MDCK cells
  Cytotoxicity Minimum cytotoxic concentration: >200

## O=C(N/N=C1\C(=O)Nc2ccccc21)N/N=C1\C(=O)Nc2ccccc21 [6a, 1,3-Bis({[(3Z)-2-oxo-2,3-dihydro-1H-indol-3-ylidene]amino})urea]
Feline herpes virus
  EC50: > 100 µM
Vero cell cultures
  Minimum cytotoxic concentration: 100 µM
[1]
  EC50: > 100 µM
[2]
  EC50: > 100 µM
[3]
  EC50: > 100 µM
HeLa cell cultures
  Minimum cytotoxic concentration: >100 µM
Influenza B; [11]
  EC50: > 100 µM
Influenza B; [12]
  EC50: > 100 µM
[7]
  Minimum cytotoxic concentration: >100 µM
Coxsackie virus B4 [8]
  EC50: > 100 µM
Vaccinia virus
  EC50: > 100 µM
[4]
  Minimum cytotoxic concentration: ≥100 µM
[5]
  EC50: > 100 µM
[6]
  EC50: > 100 µM
In vitro
  CC50: > 100 µM
MDCK cells
  Cytotoxicity Minimum cytotoxic concentration: >100

## O=C1Nc2ccccc2/C1=N/NC(=S)N/N=C1\C(=O)Nc2ccccc21 [6e, 1,3-Bis({[(3Z)-2-oxo-2,3-dihydro-1H-indol-3-ylidene]amino})thiourea]
Feline herpes virus
  EC50: > 100 µM
Vero cell cultures
  Minimum cytotoxic concentration: 100 µM
[1]
  EC50: > 100 µM
[2]
  EC50: > 100 µM
[3]
  EC50: > 100 µM
HeLa cell cultures
  Minimum cytotoxic concentration: >100 µM
Influenza B; [11]
  EC50: 48 ± 31 µM
Influenza B; [12]
  EC50: 39 ± 5.5 µM
[7]
  Minimum cytotoxic concentration: >100 µM
Coxsackie virus B4 [8]
  EC50: > 100 µM
Vaccinia virus
  EC50: > 100 µM
[4]
  Minimum cytotoxic concentration: 100 µM
[5]
  EC50: > 100 µM
[6]
  EC50: > 20 µM
Influenza A H1N1 subtype
  anti-influenza activity (in words): some activity
In vitro
  CC50: > 100 µM
MDCK cells
  Cytotoxicity Minimum cytotoxic concentration: >100

## Nc1nc(O)c2ncn(COC(CO)CO)c2n1 [Ganciclovir, reference compound]
Feline herpes virus
  EC50: 1.4 µM
[1]
  EC50: > 100 µM
[2]
  EC50: 0.01 µM
[3]
  EC50: 0.02 µM
[7]
  Minimum cytotoxic concentration: >100 µM
Vaccinia virus
  EC50: > 100 µM
[4]
  Minimum cytotoxic concentration: >350 µM
[5]
  EC50: 4 µM
[6]
  EC50: 5.5 ± 2.36 µM

## O=C1/C(=N\NC(=S)NN=Cc2ccccc2)c2ccccc2N1Cc1ccccc1 [4g, 3-{[(3Z)-1-benzyl-2-oxo-2,3-dihydro-1H-indol-3-ylidene]amino}-1-[(phenylmethylidene)amino]thiourea]
Feline herpes virus
  EC50: > 100 µM
Vero cell cultures
  Minimum cytotoxic concentration: >100 µM
[1]
  EC50: > 100 µM
[2]
  EC50: > 100 µM
[3]
  EC50: > 100 µM
HeLa cell cultures
  Minimum cytotoxic concentration: 100 µM
Influenza B; [11]
  EC50: > 100 µM
Influenza B; [12]
  EC50: > 100 µM
[7]
  Minimum cytotoxic concentration: ≥100 µM
Coxsackie virus B4 [8]
  EC50: > 20 µM
Vaccinia virus
  EC50: > 100 µM
Coxsackie virus B4 [9]
  EC50: > 100 µM
[4]
  Minimum cytotoxic concentration: ≥100 µM
Sindbis virus
  EC50: > 100 µM
Para-influenza-3 virus
  EC50: > 100 µM
[5]
  EC50: > 100 µM
[6]
  EC50: > 100 µM
Reovirus-1
  EC50: > 100 µM
In vitro
  CC50: > 100 µM
MDCK cells
  Cytotoxicity Minimum cytotoxic concentration: >100
Punta Toro virus
  EC50: > 100 µM

## Nc1nc2c(ncn2COCCO)c(=O)[nH]1 [Acyclovir, reference compound]
[1]
  EC50: > 250 µM
[2]
  EC50: 0.2 µM
[3]
  EC50: 0.4 µM
Vaccinia virus
  EC50: > 250 µM
[5]
  EC50: 22 µM

## NC(=O)c1ncn([C@@H]2O[C@H](CO)[C@@H](O)[C@H]2O)n1 [Ribavirin, reference compound]
Vero cell cultures
  Minimum cytotoxic concentration: >250 µM
HeLa cell cultures
  Minimum cytotoxic concentration: >250 µM
Influenza B; [11]
  EC50: 2.45 ± 0.25 µM
Influenza B; [12]
  EC50: 2.4 ± 1.6 µM
Coxsackie virus B4 [8]
  EC50: 112 µM
Coxsackie virus B4 [9]
  EC50: 250 µM
Sindbis virus
  EC50: > 250 µM
MDCK cells
  Cytotoxicity Minimum cytotoxic concentration: >100

## Cc1ccc2c(c1)/C(=N/NC(=O)N/N=C1\C(=O)Nc3ccc(C)cc31)C(=O)N2 [6c, 1,3-Bis({[(3Z)-5-methyl-2-oxo-2,3-dihydro-1H-indol-3-ylidene]amino})urea]
Feline herpes virus
  EC50: 55.1 µM
Vero cell cultures
  Minimum cytotoxic concentration: 100 µM
[1]
  EC50: > 100 µM
[2]
  EC50: > 100 µM
[3]
  EC50: > 100 µM
HeLa cell cultures
  Minimum cytotoxic concentration: >100 µM
Influenza B; [11]
  EC50: > 20 µM
Influenza B; [12]
  EC50: > 20 µM
[7]
  Minimum cytotoxic concentration: >100 µM
Coxsackie virus B4 [8]
  EC50: > 100 µM
Vaccinia virus
  EC50: > 100 µM
Coxsackie virus B4 [9]
  EC50: > 20 µM
[4]
  Minimum cytotoxic concentration: >100 µM
[10]; 85 nmol topical
  chemoprevention / anti-tumor promoting activity (in words): highest chemoprevention activity; also recorded: stronger chemoprevention activity
[10]; 85 nmol topical before each TPA, during weeks 10–15
  percentage of papilloma-bearing mice: 40–70%
[10]; 85 nmol topical, week 18
  percentage of papilloma-bearing mice: 90%
[10]; 85 nmol topical, week 20
  papillomas/mouse: 5.1 papillomas/mouse
  percentage of papilloma-bearing mice: 100%
Sindbis virus
  EC50: > 20 µM
Para-influenza-3 virus
  EC50: > 20 µM
[5]
  EC50: > 100 µM
[6]
  EC50: > 100 µM
Reovirus-1
  EC50: > 20 µM
In vitro
  CC50: 46 µM
MDCK cells
  Cytotoxicity Minimum cytotoxic concentration: ≥20
Punta Toro virus
  EC50: > 20 µM
